ChEMBL document CHEMBL3603793, “Antimalarial activity of prodrugs of N-branched acyclic nucleoside phosphonate inhibitors of 6-oxopurine phosphoribosyltransferases” (Bioorg Med Chem, 2015)

How the values were obtained:
Plasmodium falciparum [1] = test: Antimalarial activity against chloroquine-sensitive Plasmodium falciparum D6 infected in erythrocytes assessed as inhibition of [3H]-hypoxanthine incorporation after 6 days; assay type: functional, organism-based
Plasmodium falciparum [2] = test: Antimalarial activity against chloroquine-resistant Plasmodium falciparum W2 infected in erythrocytes assessed as inhibition of [3H]-hypoxanthine incorporation after 6 days; assay type: functional, organism-based
[3] = Cytotoxicity against human A549 cells after 4 days; assay type: cell-based
Procedure, shortened: (§1)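 Cells seeded in 96-well plates at 7,500 (A549) or 15,000 (C32, C32-TG) per well; compounds added at serial dilutions 24 h later. Incubated four days at 37°C, then trypsinized and counted with a Coulter Counter. CC50 is the concentration giving 50% proliferation versus untreated cells, obtained by extrapolation; mean ± SEM of two or three independent tests.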

[4] = Cytotoxicity against human C32 cells after 4 days; assay type: cell-based; procedure, shortened: as §1
[5] = Cytotoxicity against human HGPRT-deficient thioguanine-resistant C32TG cells after 4 days; assay type: cell-based; procedure, shortened: as §1
[6] = molecular target: T1, Hypoxanthine-guanine phosphoribosyltransferase (Homo sapiens, UniProt P00492); test: Inhibition of human HGPRT by spectrophotometric assay
T1 sequence (P00492 whole entry): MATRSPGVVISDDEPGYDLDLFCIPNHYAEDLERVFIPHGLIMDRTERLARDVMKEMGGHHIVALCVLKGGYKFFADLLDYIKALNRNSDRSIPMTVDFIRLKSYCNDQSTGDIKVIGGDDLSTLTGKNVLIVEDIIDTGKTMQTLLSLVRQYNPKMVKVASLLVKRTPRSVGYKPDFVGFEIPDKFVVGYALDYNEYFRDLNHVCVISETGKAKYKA
Procedure, shortened: (§2)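 Spectrophotometric assay at 25°C in 0.1 M Tris-HCl, 10 mM MgCl2, pH 7.4. PRib-PP was the variable substrate and guanine the fixed substrate at a saturating 60 μM. Values are apparent Ki, since only one concentration of the second substrate was used, calculated from Km(app) = Km(1+[I]/Ki(app)).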

[7] = Inhibition of Plasmodium falciparum HGXPRT by spectrophotometric assay; procedure, shortened: as §2

Row | Ki [6] [nM] | Structure (SMILES) | IC50 (Plasmodium falciparum [1]) [µM] | IC50 (Plasmodium falciparum [2]) [µM] | CC50 at 96 h [3] [µM] | CC50 at 96 h [4] [µM] | CC50 at 96 h [5] [µM] | Ki [7] [µM]
1 |  | CCOC(=O)[C@H](Cc1ccccc1)NP(=O)(CCN(CCCC#N)CCn1cnc2c(=O)[nH]cnc21)N[C@@H](Cc1ccccc1)C(=O)OCC | 4.2 | 5.5 | 30 | 102 | 89 | 
2 | 2000 | Nc1nc2c(ncn2CCN(CCP(=O)(O)O)CP(=O)(O)O)c(=O)[nH]1 |  |  |  |  |  | 1
3 |  | CC(C)OC(=O)[C@H](Cc1ccccc1)NP(=O)(CCN(CCOCc1ccccc1)CCn1cnc2c(=O)[nH]c(N)nc21)N[C@@H](Cc1ccccc1)C(=O)OC(C)C | 1.6 | 2.9 | 20 | 17 | 23 | 
4 | 13000 | O=c1[nH]cnc2c1ncn2CCN(CCOCc1ccccc1)CCP(=O)(O)O |  |  |  |  |  | 4.3
5 |  | CCOC(=O)[C@H](Cc1ccccc1)NP(=O)(CCN(CCC(=O)OC)CCn1cnc2c(=O)[nH]cnc21)N[C@@H](Cc1ccccc1)C(=O)OCC | 3.5 | 2.9 | 70 | > 300 | 212 | 
6 |  | CCOC(=O)[C@H](Cc1ccccc1)NP(=O)(CCN(CCn1cnc2c(=O)[nH]cnc21)CP(=O)(N[C@@H](Cc1ccccc1)C(=O)OCC)N[C@@H](Cc1ccccc1)C(=O)OCC)N[C@@H](Cc1ccccc1)C(=O)OCC | 4.7 | 1.6 | 41 | 23 | 25 | 
7 | 3800 | O=c1[nH]cnc2c1ncn2CCN(CCP(=O)(O)O)CC(O)CO (configuration not stated) |  |  |  |  |  | 5
8 |  | CCOC(=O)[C@H](Cc1ccccc1)NP(=O)(CCN(CCn1cnc2c(=O)[nH]c(N)nc21)CP(=O)(N[C@@H](Cc1ccccc1)C(=O)OCC)N[C@@H](Cc1ccccc1)C(=O)OCC)N[C@@H](Cc1ccccc1)C(=O)OCC | 10.4 | 4.6 | > 300 | 65 | 56 | 
9 |  | CCOC(=O)[C@H](Cc1ccccc1)NP(=O)(CCN(CCn1cnc2c(=O)[nH]c(N)nc21)CCP(=O)(N[C@@H](Cc1ccccc1)C(=O)OCC)N[C@@H](Cc1ccccc1)C(=O)OCC)N[C@@H](Cc1ccccc1)C(=O)OCC | 6.3 | 7.4 | 144 | 51 | 53 | 
10 |  | CCOC(=O)[C@H](Cc1ccccc1)NP(=O)(CCN(CCn1cnc2c(=O)[nH]cnc21)CCP(=O)(N[C@@H](Cc1ccccc1)C(=O)OCC)N[C@@H](Cc1ccccc1)C(=O)OCC)N[C@@H](Cc1ccccc1)C(=O)OCC | 3.1 | 2.7 | 79 | 48 | 48 | 
11 |  | CC(C)OC(=O)[C@H](Cc1ccccc1)NP(=O)(CCN(CCOCc1ccccc1)CCn1cnc2c(=O)[nH]cnc21)N[C@@H](Cc1ccccc1)C(=O)OC(C)C | 1.5 | 2.8 | 23 | 13 | 18 | 
12 | 1900 | Nc1nc2c(ncn2CCN(CCOCc2ccccc2)CCP(=O)(O)O)c(=O)[nH]1 |  |  |  |  |  | 2.4
13 |  | CCOC(=O)[C@H](Cc1ccccc1)NP(=O)(CCN(CCC(=O)OC)CCn1cnc2c(=O)[nH]c(N)nc21)N[C@@H](Cc1ccccc1)C(=O)OCC | 11.8 | 5.6 | > 300 | > 300 | > 300 | 
14 | 10000 | O=c1[nH]cnc2c1ncn2CCN(CCP(=O)(O)O)CP(=O)(O)O |  |  |  |  |  | 6
15 |  | CCOC(=O)[C@H](Cc1ccccc1)NP(=O)(CCN(CCCC(=O)OC)CCn1cnc2c(=O)[nH]c(N)nc21)N[C@@H](Cc1ccccc1)C(=O)OCC | 8.6 | 5.7 | ≥ 232 | 234 | ≥ 246 | 

Row | Structure (SMILES) | Ki [6] [nM] | IC50 (Plasmodium falciparum [1]) [µM] | IC50 (Plasmodium falciparum [2]) [µM] | CC50 at 96 h [3] [µM] | CC50 at 96 h [4] [µM] | CC50 at 96 h [5] [µM] | Ki [7] [µM]
16 | Nc1nc2c(ncn2CCN(CCP(=O)(O)O)CC(O)CO)c(=O)[nH]1 (configuration not stated) | 600 |  |  |  |  |  | 0.6
